# Source: PubChem
# Most compounds without a hit are left out; they make up all but 2.2% or so of the library.
# PABP FP inh – blocks human PABP binding to poly(A) RNA; P11940; fluorescence polarization; calls only at 35 µM; hit rate 1% among 290,000;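 note: calls also rest on retests at 20 µM and on dose response follow-up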
# eIF4H FP inh – inhibitors of RNA binding by human eIF4H | hit rate 0.94% among 290,000 | inhibition, % at 35 µM | Q15056 | AID 2012 | eIF4H fluorescence polarization binding assay;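 note: calls also rest on retests at 20 µM and on dose response follow-up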
# IMP-1 inh – inhibitors of Pseudomonas aeruginosa IMP-1 metallo-beta-lactamase; inhibition, % at 5.6 µM; purified IMP-1, nitrocefin hydrolysis, epi-absorbance fluorescence; hit rate 0.45% among 290,000;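 active = inhibition above the mean plus 3 SD of all compounds in the same screening run, cut at about 4.5% in these data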;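 note: 0% = IMP-1 with DMSO and 100% = DMSO wells lacking enzyme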
#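 System: Purified IMP-1 | Read-out basis: Percent enzyme inhibition | Controls: IMP-1 with DMSO as 0%, enzyme-free DMSO as 100% | Replicates: One well per compound | Doses: 5.6 µM nominal single concentration | Detection: Epi-absorbance fluorescence, 480 nm excitation, 530 nm emission | Incubation: 25 °C, 15 min preincubation, 25 min reaction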
# VIM-2 inh – inhibitors of Pseudomonas aeruginosa VIM-2 metallo-beta-lactamase | purified VIM-2, nitrocefin hydrolysis, epi-absorbance fluorescence | AID 1527 | inhibition, % at 5.6 µM | hit rate 0.89% among 290,000;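 active = inhibition above the mean of all tested compounds plus 3 SD, cutoff set per screening run, cut at about 7.5% in these data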;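 note: red hydrolysis product quenches plate fluorescence so inhibitors raise well fluorescence; 0% = enzyme with DMSO and 100% = DMSO without enzyme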
# PABP1 MLLE inh – inhibitors of microRNA-mediated deadenylation, human PABP1 MLLE binding | P11940 | GST-MLLE / FITC-PAM2 fluorescence polarization | inhibition, % at 20 µM | hit rate 0.36% among 360,000 | AID 588489; in the data active = inhibition above about 35%, passing the limit was not always enough;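 note: plate controls were DMSO wells with GST-MLLE for no effect and wells lacking GST-MLLE protein for full effect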
# The depositor's hits bear a star; i = inactive; ? = inconclusive; nt = not tested or not shown; + = active, no number. Unless noted, the rule behind the calls is not given here.
SMILES,PABP FP inh,eIF4H FP inh,IMP-1 inh,VIM-2 inh,PABP1 MLLE inh
COc1ccc(C(C)(O)c2nc(-c3cccs3)cs2)cc1 (stereo unspecified),nt,nt,nt,nt,4.3
CC(C)OC(=O)c1nn2c(C(F)(F)F)cc(-c3ccc(Br)o3)nc2c1Br,+,44.4*,-2.2,-3.2,26.4
Cc1ccc(C)n1/N=C1/NC(=O)CS1,+,91.9*,-5.1,-0.7,4.5
COc1cc(/C=C2\SC(N)=NC2=O)cc(Cl)c1O,+,53.8,-0.3,0.3,-111.2
CN(Cc1cnccn1)Cc1c(C(=O)N2CCc3ccccc3C2)nc2ccc(Cl)cn12,i,16.8,0.5,-2.6,10.3
Cc1ccccc1Cn1c(C)cc(C)c(C#N)c1=O,+,+,4.5*,-1.6,-2.6
COc1cccc(CNC(=O)CCC2CCCN(C(=O)c3ccccc3N(C)C)C2)c1 (stereo unspecified),i,-12.7,-1.6,-1.7,2.4
O=C(O)c1cccc(-c2ccc(/C=c3/sc4nc5ccccc5n4c3=O)o2)c1,i,59.5,-1.1,-0.2,-133.7
Oc1ccc(C=Nc2cccc3ncccc23)c(O)c1,+,58.3,-3.1,-1.4,23.3
COc1ccccc1NOC(=O)CCOc1ccccc1,nt,nt,nt,nt,-3.5
Oc1ccc(/C=N/NC(=S)Nc2cccnc2)c(O)c1O,+,87.0*,1.9,1.2,26.3
CCCS(=O)(=O)NC(=O)C1(C)CCN(C(=O)c2ccc(OC(F)F)cc2)C1 (stereo unspecified),nt,nt,nt,nt,-1.9
CCNc1ccc(Br)cc(C(=O)/C=C/c2ccc3c(c2)OCO3)c1=O,+,78.5*,3.3,-0.5,-57.0
Nc1c(C(=O)O)sc2nc3c(cc12)CCCC3,i,7.1,-2.6,-2.1,4.6
CC(=O)Nc1ccc(NC(=O)C(C)OC(=O)c2cccs2)cc1 (stereo unspecified),nt,nt,nt,nt,-29.9
O=C(Nc1ccccc1)c1ccc(-n2cnnn2)cc1,i,-8.1,-3.3,-7.4,-26.7
Cc1cc(C)[n+](C)n1CC(O)Cn1c2ccccc2c2ccccc21 (stereo unspecified),i,3.7,-3.1,-1.3,-101.5
CCCCCn1c(=O)[nH]c2cc(C(=O)NCCCN(C)Cc3ccccc3)ccc2c1=O,i,0.6,-2.5,1.3,10.7
O=C(Nc1ccccc1)c1cc2n(n1)C(C(F)(F)F)CC(C1CC1)N2 (stereo unspecified),i,-1.6,-3.3,-3.9,9.8
O=C(CSc1ccc(-c2ccco2)nn1)NCc1ccc(F)cc1,i,21.3,-3.1,-4.2,26.3
CCOc1ccccc1CN1CCNC(=O)C1CC(=O)NCc1cc(C)n(C)n1 (stereo unspecified),i,10.9,-4.1,-2.5,15.5
O=C(N/N=C/C(Br)=C/c1ccccc1)c1ccc([N+](=O)[O-])cc1,i,9.7,42.2*,0.3,-4.4
CN1CCN(NC(=S)NC2CCCCC2)CC1,+,86.6*,-4.3,-4.0,-12.4
CCOC(=O)C1=C(O)/C(=C/c2ccc(OCC(=O)O)c(OCC)c2)SC1=Nc1ccccc1,i,7.6,-2.2,-2.5,14.7
Cc1ccc(NC(=S)C2=C(O)c3sccc3N(C)S2(=O)=O)cc1,i,-4.2,0.2,-4.6,40.7*
SMILES,PABP FP inh,eIF4H FP inh,IMP-1 inh,VIM-2 inh,PABP1 MLLE inh
CS(=O)(=O)N1N=C(c2ccco2)CC1c1ccco1 (stereo unspecified),+,78.2*,-2.5,-0.1,-32.2
CCOC(=O)C1=C(C)Nc2sc(C(=O)c3ccc(OC)cc3)c(N)c2C1c1ccc(C(=O)OC)cc1 (stereo unspecified),i,34.0,-2.9,10.6*,3.8
CC1C(=O)N(Cc2cn(Cc3ccco3)nn2)CCS(=O)(=O)N1Cc1ccc(-c2ccccc2C(F)(F)F)cc1 (stereo unspecified),nt,nt,nt,nt,-11.4
COc1ccc(C2=CSC3=NCCN23)cc1OC,i,0.1,-3.5,9.0*,-10.1
O=c1ccc2cc3c4c(c2o1)CCCN4CCC3,?,?,-2.6,-2.3,162.3
Cc1nc2ccc(NC(=O)N3CCSCC3)cc2s1,i,-5.7,-2.6,-0.4,-8.4
COc1ccc(C(O)c2nc(-c3ccc(Cl)cc3)cs2)cc1 (stereo unspecified),nt,nt,nt,nt,-6.7
CC(O)CC(C(=O)NNc1ccccc1)C(=O)NNc1ccccc1 (stereo unspecified),i,3.0,-1.8,-2.2,-7.0
CC(=O)C1=C(C)NC(SCC(=O)c2ccc(Cl)c(Cl)c2)=C(C#N)C1c1ccco1 (stereo unspecified),+,71.0*,-3.1,0.3,-31.6
Cc1c(C(=O)OCCOC(C)C)[nH]c2c1C(=O)CC(c1ccco1)C2 (stereo unspecified),i,59.1*,-1.9,1.1,-4.2
COc1ccc(/C=C(/NC(=O)c2ccccc2)C(=O)N/N=C/c2ccncc2)c(OC)c1,i,+,-1.6,-2.6,-11.2
